Assay results from ChEMBL document CHEMBL1142739, “Development of spin-labeled probes for adenosine receptors” (J Med Chem, 2005).

Tests used:
[1] = target: T1, Adenosine receptor A2b (Homo sapiens, UniProt P29275); experiment: Inhibition of [3H]ZM-241380 binding to adenosine A2b receptor
T1 sequence (P29275 whole entry): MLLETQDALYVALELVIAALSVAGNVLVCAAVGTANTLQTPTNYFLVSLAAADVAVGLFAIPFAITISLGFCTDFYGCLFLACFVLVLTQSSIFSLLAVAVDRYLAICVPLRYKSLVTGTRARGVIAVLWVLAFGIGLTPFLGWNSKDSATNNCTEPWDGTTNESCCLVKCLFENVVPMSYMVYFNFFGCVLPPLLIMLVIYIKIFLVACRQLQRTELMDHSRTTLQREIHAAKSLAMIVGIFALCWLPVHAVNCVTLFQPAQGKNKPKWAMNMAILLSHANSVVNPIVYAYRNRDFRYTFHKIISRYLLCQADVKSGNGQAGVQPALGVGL

[2] = target: T2, Adenosine receptor A2a (Rattus norvegicus, UniProt P30543); experiment: Inhibition of [3H]MSX-2 binding to adenosine A2a receptor
T2 sequence (P30543 whole entry): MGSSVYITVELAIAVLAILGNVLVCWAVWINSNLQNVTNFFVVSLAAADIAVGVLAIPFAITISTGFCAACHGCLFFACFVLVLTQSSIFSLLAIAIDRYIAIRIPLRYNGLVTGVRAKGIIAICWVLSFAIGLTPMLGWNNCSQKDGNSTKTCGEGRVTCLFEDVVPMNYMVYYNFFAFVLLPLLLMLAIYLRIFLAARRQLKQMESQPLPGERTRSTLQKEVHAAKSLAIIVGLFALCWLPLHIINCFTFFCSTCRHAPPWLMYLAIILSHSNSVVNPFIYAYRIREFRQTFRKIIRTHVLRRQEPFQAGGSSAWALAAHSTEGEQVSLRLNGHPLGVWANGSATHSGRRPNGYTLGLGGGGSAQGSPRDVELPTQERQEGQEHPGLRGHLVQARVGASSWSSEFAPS

[3] = target: T3, Adenosine receptor A1 (Rattus norvegicus, UniProt P25099); experiment: Inhibition of [3H]CCPA binding to adenosine A1 receptor
T3 sequence (P25099 whole entry): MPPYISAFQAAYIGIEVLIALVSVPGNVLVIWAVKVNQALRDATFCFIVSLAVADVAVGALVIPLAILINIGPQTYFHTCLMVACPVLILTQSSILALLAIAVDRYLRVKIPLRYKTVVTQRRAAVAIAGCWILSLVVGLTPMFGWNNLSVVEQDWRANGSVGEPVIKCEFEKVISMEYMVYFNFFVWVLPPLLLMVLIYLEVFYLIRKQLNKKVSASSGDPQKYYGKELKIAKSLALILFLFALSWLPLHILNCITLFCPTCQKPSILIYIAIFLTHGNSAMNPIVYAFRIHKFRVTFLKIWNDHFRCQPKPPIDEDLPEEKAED
Summary of the method: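 Radioligand competition assay; rat brain cortical membranes as the receptor source.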

[4] = target: T4, Adenosine receptor A3 (Homo sapiens, UniProt P0DMS8); experiment: Inhibition of [3H]PSB-11 binding to adenosine A3 receptor
T4 sequence (P0DMS8 whole entry): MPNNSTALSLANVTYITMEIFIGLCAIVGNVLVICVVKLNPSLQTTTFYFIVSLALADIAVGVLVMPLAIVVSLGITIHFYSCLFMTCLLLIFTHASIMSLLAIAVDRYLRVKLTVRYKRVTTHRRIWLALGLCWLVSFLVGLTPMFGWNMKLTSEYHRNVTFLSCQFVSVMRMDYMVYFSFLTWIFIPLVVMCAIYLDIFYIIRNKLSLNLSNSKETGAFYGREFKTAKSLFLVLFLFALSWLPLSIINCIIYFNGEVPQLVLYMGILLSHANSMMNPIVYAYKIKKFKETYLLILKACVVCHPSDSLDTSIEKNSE

[5] = target: T1, Adenosine receptor A2b; experiment: Inhibition of [3H]PSB-298 binding to adenosine A2b receptor
[6] = target: T5, Adenosine receptor A2b (Homo sapiens) (UniProt P29275); experiment: Percent inhibition of [3H]PSB-298 binding to adenosine A2b receptor at 10 uM
T5 sequence (whole entry): T1 sequence (P29275 whole entry)
Summary of the method: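 Radioligand competition assay; membranes from CHO cells stably expressing the human receptor. Percent inhibition of radioligand binding is reported at the stated test concentration.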

[7] = target: T6, Adenosine receptor A3 (Homo sapiens) (UniProt P0DMS8); experiment: Percent inhibition of [3H]PSB-11 binding to adenosine A3 receptor at 10 uM
T6 sequence (whole entry): T4 sequence (P0DMS8 whole entry)
Summary of the method: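 Radioligand competition assay; membranes from HEK cells stably expressing the human receptor. Percent inhibition of radioligand binding is reported at the stated test concentration.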

[8] = target: T2, Adenosine receptor A2a; experiment: Inhibition of [3H]NECA binding to adenosine A2a receptor
Summary of the method: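 Competition binding on rat brain striatal membranes as the A2A source. Where no Ki was reached, percent inhibition of radioligand binding was reported at 1 or 10 µM test compound.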

[9] = target: T3, Adenosine receptor A1; experiment: Inhibition of [3H]R-PIA binding to adenosine A1 receptor
Summary of the method: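 Competition binding on rat brain cortical membranes as the A1 source. Where no Ki was reached, percent inhibition of radioligand binding was reported at 1 or 10 µM test compound.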

Row | SMILES | Ki [1] | Ki [2] | Ki [3] | Ki [4] | Ki [5] | inhibition [6] | inhibition [7] | Ki [8] | Ki [9]
1 | CCCCn1c(=O)[nH]c2[nH]c(-c3ccc(OCC(=O)Nc4ccc(CC(=O)O)cc4)cc3)nc2c1=O | 5.3 nM | 479 nM | 41 nM | 676 nM | – | – | – | – | –
2 | CCCn1c(=O)c2nc(C3CCCC3)[nH]c2n(CC2=CC(C)(C)N([O])C2(C)C)c1=O | – | 8780 nM | 5.47 nM | 1700 nM | > 1000 nM | 23% | – | – | –
3 | CCCn1c(=O)c2nc(C3=CC(C)(C)N([O])C3(C)C)[nH]c2n(CCC)c1=O | – | 3800 nM | 8.23 nM | ~10000 nM | 3100 nM | – | 47% | – | –
4 | CCCn1c(=O)c2nc(C3CC(C)(C)N([O])C(C)(C)C3)[nH]c2n(CCC)c1=O | – | 6750 nM | 160 nM | ~10000 nM | > 10000 nM | – | – | – | –
5 | CCCn1c(=O)c2[nH]c(C3CCCC3)nc2n(Cc2ccccc2)c1=O | – | – | – | 54.6 nM | – | – | – | 511 nM | 8.7 nM
